inhibition, MIC and Activity data for 13 molecules are collected here from ChEMBL document CHEMBL1145538, “In vitro inhibition of Streptococcus mutans biofilm formation on hydroxyapatite by subinhibitory concentrations of anthraquinones” (2007).

Values after ≈ are worked out from the molar mass of the structure shown. Active and inactive are the calls of the source. No cut-off for these calls is given here. A value given as a limit tells only on which side of the number the result lay.

Assay [1] deals with Streptococcus mutans. The assay is described as follows: Effect on Streptococcus mutans LMG 14558 assessed as inhibition of biofilm formation in modified Robbin's device at 5 ug/ml relative to BHIS control. The format is functional. The essentials: (§1)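 S. mutans LMG 14558T grown at 37°C as biofilms on hydroxyapatite disks in modified Robbins' devices, in BHI plus 1% sucrose (BHIS) containing compound at the stated concentration. Biomass per disk is estimated by SYTO9 fluorescent staining and given as % of BHIS-only controls (avg ± SD). Significance by one-tailed independent-sample t test; P > 0.01 is not significant.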

Assay [2] relates to Streptococcus mutans. Put plainly: Activity against planktonic Streptococcus mutans LMG 14558. The format is functional. The essentials: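 S. mutans LMG 14558T, routinely grown in BHI broth at 37°C, was tested against planktonic cells by broth microdilution in 96-well microtiter plates to give the MIC in μg/ml. The modified microdilution was also run with and without 1.5 mM glutathione, 0.025% (wt/vol) cysteine or 10 mM mannitol as ROS scavengers, including in chemically defined M1 medium.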

For assay [3], the system named is Streptococcus mutans. The assay is described as follows: Decrease in membrane fluidity of Streptococcus mutans LMG 14558 using pyrene in BHI medium at 5 ug/ml relative to BHI control. The format is functional. Details: scale not given: the % may be the effect or the level left. Summed up:
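Relative membrane fluidity (lateral diffusion) of S. mutans LMG 14558T grown in BHI with or without 5 μg/ml compound, read as pyrene intermolecular excimer-to-monomer fluorescence intensity ratio at constant temperature. Relative fluidity F = (Ie/Im treated)/(Ie/Im untreated) × Fr, with untreated BHI-grown cells set to Fr = 1.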

In assay [4] the test system is Streptococcus mutans. The assay is described as follows: Susceptibility of Streptococcus mutans LMG 14558 in BHIS medium assessed as increase in biofilm formation at 5 ug/ml in presence of 0.025% cysteine. Format: functional, organism-based.
In assay [5] the test system is Streptococcus mutans. The assay is described as follows: Effect on Streptococcus mutans LMG 14558 assessed as inhibition of biofilm formation in modified Robbin's device at 2 ug/ml relative to BHIS control. The format is functional. Summed up: as §1
Assay [6] concerns Streptococcus mutans. The assay is described as follows: Effect on Streptococcus mutans LMG 14558 assessed as inhibition of biofilm formation in modified Robbin's device at 1 ug/ml relative to BHIS control. Format: functional. Summed up:
as §1

Assay [7] relates to Streptococcus mutans. The assay is described as follows: Effect on Streptococcus mutans LMG 14558 assessed as inhibition of biofilm formation in modified Robbin's device at 0.1 ug/ml relative to BHIS control relative to BHIS control. The format is functional. Summed up: as §1
For assay [8], the system named is Streptococcus mutans. The assay is described as follows: Effect on Streptococcus mutans LMG 14558 assessed as inhibition of biofilm formation in modified Robbin's device at 0.5 ug/ml relative to BHIS control. Format: functional. Summed up: as §1
In assay [9] the test system is Streptococcus mutans. The assay is described as follows: Effect on Streptococcus mutans LMG 14558 assessed as inhibition of biofilm formation in modified Robbin's device at 1200 ug/ml relative to BHIS control. The format is functional. The essentials: as §1
Assay [10] concerns Streptococcus mutans. Put plainly: Effect on Streptococcus mutans LMG 14558 assessed as inhibition of biofilm formation in modified Robbin's device at 50 ug/ml relative to BHIS control. The format is functional. Summed up:
as §1

The test system of assay [11] is Streptococcus mutans. The assay is described as follows: Effect on Streptococcus mutans LMG 14558 assessed as inhibition of biofilm formation in modified Robbin's device at 1333 ug/ml relative to BHIS control. Format: functional. The essentials:
as §1

For the molecule `O=C1c2ccccc2C(=O)c2c(O)ccc(O)c21` [QUINIZARIN], in the assay with Streptococcus mutans [1], the inhibition at 5 µg/mL was found to be 80%. Besides, 250 µg/mL (≈ 1040 µM) was the least that counted as inhibitory against Streptococcus mutans [2] (MIC).

As for `Cc1cc(O)c2c(c1)C(=O)c1cccc(O)c1C2=O` [CHRYSOPHANOL], the inhibition at 5 µg/mL in the assay on Streptococcus mutans [1] was 75%. In the assay on Streptococcus mutans [2], this molecule showed an MIC of 250 µg/mL (≈ 983 µM).

On to `Cc1cc(O)c2c(=O)c3c(O)cc(O)c4c5c(O)cc(O)c6c(=O)c7c(O)cc(C)c8c1c2c(c34)c(c78)c65` [HYPERICIN], for which the inhibition at 5 µg/mL with Streptococcus mutans [1] amounted to 47.8%. The molecule also registered an MIC with Streptococcus mutans [2] of 250 µg/mL (≈ 496 µM). The same molecule registered an Activity with Streptococcus mutans [3] of 35.6%.

In the case of `Cc1cc(O)c2c(c1)C(=O)c1cc(O)cc(O)c1C2=O` [EMODIN], in the assay on Streptococcus mutans [4], the result was inactive. The inhibition at 2 µg/mL in the assay with Streptococcus mutans [5] was 52.1%. Moreover, the inhibition at 5 µg/mL with Streptococcus mutans [1] worked out at 10.9%. Further, the inhibition at 1 µg/mL in the assay with Streptococcus mutans [6] worked out at 79%. In the assay on Streptococcus mutans [2], this molecule showed an MIC greater than 250 µg/mL. In addition, the inhibition at 0.1 µg/mL in the assay with Streptococcus mutans [7] came to 101%. The Activity with Streptococcus mutans [3] is on record as 21.2%. In addition, in the assay on Streptococcus mutans [8], the inhibition at 0.5 µg/mL was 85.7%.

In the case of `O=C1c2cccc(O)c2C(=O)c2c(O)cccc21` [DANTHRON], the inhibition at 5 µg/mL with Streptococcus mutans [1] is 91.3%. In the assay with Streptococcus mutans [2], the MIC came to 250 µg/mL (≈ 1040 µM).

Consider `COc1cc(O)c2c(c1)C(=O)c1cc(C)cc(O)c1C2=O` [PHYSCION], for which the inhibition at 5 µg/mL in the assay with Streptococcus mutans [1] stood at 120%. Besides, the MIC in the assay with Streptococcus mutans [2] was greater than 250 µg/mL.

As to `N=C(NCCCCCCNC(=N)NC(=N)Nc1ccc(Cl)cc1)NC(=N)Nc1ccc(Cl)cc1` [CHLORHEXIDINE], the inhibition at 1200 µg/mL in the assay with Streptococcus mutans [9] worked out at 34.5%. For the same molecule, the MIC with Streptococcus mutans [2] worked out at 2 µg/mL (≈ 3.96 µM). In the assay on Streptococcus mutans [7], the inhibition at 0.1 µg/mL is 104%.

For the molecule `O=C1c2cccc(O)c2C(=O)c2c(O)cc(CO)cc21` [ALOE-EMODIN], the inhibition at 50 µg/mL in the assay on Streptococcus mutans [10] came out at 99.2%. In addition, in the assay on Streptococcus mutans [2], the MIC was greater than 250 µg/mL.

On to `Cc1c(C(=O)O)c(O)cc2c1C(=O)c1c(O)c([C@@H]3O[C@H](CO)[C@@H](O)[C@H](O)[C@H]3O)c(O)c(O)c1C2=O` [CARMINIC ACID], for which the inhibition at 5 µg/mL with Streptococcus mutans [1] is 66.5%. This molecule returned an MIC in the assay with Streptococcus mutans [2] greater than 250 µg/mL.

Take `O=C(O)c1cc(O)c2c(c1)C(C1c3cccc(O)c3C(=O)c3c(O)cc(C(=O)O)cc31)c1cccc(O)c1C2=O` (stereo not given) [SENNIDIN A]: the inhibition at 5 µg/mL in the assay on Streptococcus mutans [1] came to 83.7%. This molecule registered an MIC in the assay on Streptococcus mutans [2] greater than 250 µg/mL.

With `O=C(O)c1cc(O)c2c(c1)C(=O)c1cccc(O)c1C2=O` [RHEIN], the inhibition at 5 µg/mL in the assay with Streptococcus mutans [1] turned out to be 75.2%. In the assay on Streptococcus mutans [2], this molecule gave an MIC of 10 µg/mL (≈ 35.2 µM).

On to `Oc1cc(Cl)ccc1Oc1ccc(Cl)cc1Cl` [TRICLOSAN], for which the inhibition at 1333 µg/mL in the assay with Streptococcus mutans [11] amounted to 10.9%. In addition, in the assay on Streptococcus mutans [1], the inhibition at 5 µg/mL is 78.1%. The MIC in the assay with Streptococcus mutans [2] was found to be 16 µg/mL (≈ 55.3 µM).

As for `O=C1c2ccc(O)cc2C(=O)c2ccc(O)cc21` [ANTHRAFLAVICACID], in the assay with Streptococcus mutans [1], the inhibition at 5 µg/mL turned out to be 98.2%. In the assay with Streptococcus mutans [2], this molecule registered an MIC of 250 µg/mL (≈ 1040 µM).

By inhibition is commonly meant the change of the read-out against control, counted positive when it falls. One may read the MIC as the lowest concentration that inhibits growth of the organism.
